Experimental data published in publication PMC8649514 (Journal of the American Heart Association: Cardiovascular …, 2021).
Bridges are numbered along the chain shown (N, C = ends). Where no end group is shown, it is not given here.

What was measured:
[1] = system: ventricular lysates of β2‐AR transgenic mouse hearts; test: Quantification of peptide accumulation in mouse heart lysates; format: in vivo; details: sulfo‐Cy5.5 cyclic peptide iv 0.5 mg/kg, 4 h, β2‐AR Tg mice; n=4 per group
[2] = system: heart and organs of β2‐AR transgenic mice; test: Cardiac tracer uptake in whole organs by ex vivo NIR fluorescence imaging; set-up: species or system mouse; details: iv 0.5 mg/kg, 4 h, whole-organ Odyssey scan; P=0.057–0.1; n=4 per group
[3] = system: collagen IV; test: Coimmunostaining of collagen IV and T peptide in human cardiac tissue; details: ex vivo costaining, IHD patient heart section, confocal microscopy
Procedure, shortened: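 Fresh-frozen IHD and nonfibrotic donor human heart cryosections (10 or 5 µm) were PBS-washed, blocked in 10% normal goat serum for 2 h at room temperature, and incubated 72 h at 4 °C with sulfo-Cy5.5 T peptide (0.0375 µg/mL in PBS). Collagen IV was stained with primary antibody (10 µg/mL, overnight, 4 °C) and Alexa Fluor 488 anti-rabbit secondary (2 µg/mL). Nuclei were stained with Hoechst (5 µg/mL), and images were taken by confocal microscopy at ×20.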

GKWHCTTKFPHHYCLYG (disulfide 5-14 (inferred)) [cyclic peptide]
amount of peptide per gram tissue, left vs right transgenic ventricle [1]: twice | peptide accumulation in kidneys and lungs, fibrotic vs nontransgenic mice [2]: near‐significant enhancement

TLTYTWS [T peptide]
overlap with collagen IV in human cardiac tissue [3]: high degree of overlap
